Results reported in ChEMBL document CHEMBL4602675, “The Marine Natural Product Manzamine A Inhibits Cervical Cancer by Targeting the SIX1 Protein” (J Nat Prod, 2020).
pIC50: −log10 of the molar value. Activity calls are given as the source filed them. No cut-off for these calls is given here.

Columns and labels:
C-33-A [1] = assay: Cell cycle arrest in human C33A cells assessed as accumulation at G0/G1 phase at 4 uM after 48 hrs by propidium iodide staining based flow cytometric analysis (reference value: 54.6%); type: functional
Method in brief: (§1)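 Cells in DMEM/10% FBS at 37 °C, 5% CO2 were given 4 μM for 24, 48 or 72 h, with DMSO as control. After trypsinization they were fixed in chilled 70% ethanol on ice for 30 min, treated with RNase A (1 mg/mL) for 30 min at room temperature, and stained with PI (20 μg/mL). At least 10 000 events were read by flow cytometry to give sub-G1, G0/G1, S and G2/M fractions; mean ± SEM.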

[2] = molecular target: T1, Protein E7 (Human papillomavirus 16) (UniProt P03129); assay: Inhibition of Human papillomavirus type16 derived E7 in human SiHa cells assessed as decrease in phosphorylation of Rb at 2 to 4 uM after 48 hrs by Western blot analysis; type: cell-based
T1 sequence (whole entry): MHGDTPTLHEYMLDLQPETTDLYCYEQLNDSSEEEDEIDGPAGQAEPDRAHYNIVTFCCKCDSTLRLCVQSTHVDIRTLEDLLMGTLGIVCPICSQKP
Method in brief: (§2)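 Cells were seeded at 1 × 10^6 per 100 mm dish and treated next day with 2 or 4 μM for 48 h. They were trypsinised, PBS-washed and lysed in RIPA with protease inhibitors. Equal protein was run on SDS-PAGE and transferred to PVDF. Primary antibodies were used at 1:500, with BSA 3% for blocking and antibodies for CK2α, Rb and pRb, otherwise 5% milk in TBST. HRP secondary at 1:2000, chemiluminescence detection.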

HeLa [3] = assay: Induction of apoptosis in human HeLa cells assessed as late apoptotic cells at 4 uM after 48 hrs by Annexin V-FITC/PI double staining based flow cytometric analysis (reference value: 4.4%); type: functional
[4] = molecular target: Protein E6 (Human papillomavirus 16) (UniProt P03126); assay: Inhibition of Human papillomavirus type16 derived E6 in human SiHa cells assessed as increase in p53 protein expression at 2 to 4 uM after 48 hrs by Western blot analysis; type: cell-based; method in brief: as §2
Ca-Ski [5] = assay: Inhibition of colony formation in human CaSki cells at 2 to 4 uM afer 1 week by crystal violet staining based assay; type: functional, cell-based
Method in brief: (§3)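 Cells were grown in DMEM with 10% FBS, seeded at 1 × 10^3 cells/ml in six-well plates, incubated overnight, then exposed to 2 or 4 μM at 37 °C under 5% CO2 for one week. Colonies were fixed with 4% paraformaldehyde, stained with 0.5% crystal violet and photographed.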

[6] = Toxicity in po dosed rat; type: organism-based; conditions: in vivo
Ca-Ski [7] = assay: Cell cycle arrest in human CaSki cells assessed as accumulation at G0/G1 phase at 4 uM after 72 hrs by propidium iodide staining based flow cytometric analysis (reference value: 77.6%); type: functional
[8] = molecular target: Protein E6 (human papillomavirus 18) (UniProt P06463); assay: Inhibition of Human papillomavirus type18 derived E6 in human HeLa cells assessed as increase in p53 protein expression at 2 to 4 uM after 48 hrs by Western blot analysis; type: cell-based; method in brief: as §2
Keratinocyte = assay: Cytotoxicity against human Keratinocytes assessed as reduction in cell viability 2 to 4 uM incubated up to 72 hrs by CellTiter-Glo assay; type: cell-based
SiHa [9] = assay: Induction of apoptosis in human SiHa cells assessed as late apoptotic cells at 4 uM after 48 hrs by Annexin V-FITC/PI double staining based flow cytometric analysis (reference value: 2.3%); type: functional
SiHa [10] = assay: Cell cycle arrest in human SiHa cells assessed as increase in accumulation at G0/G1 phase at 4 uM incubated for 48 hrs by propidium iodide staining based flow cytometric analysis; type: functional
Method in brief: (§4)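 Cells in DMEM with 10% FBS, 2 mM L-glutamine, pen-strep, 37 °C, 5% CO2; seeded and left overnight, then treated at 4 μM with DMSO as control. Harvested by trypsin at 24, 48 or 72 h, fixed in chilled 70% ethanol 30 min on ice, RNase A (1 mg/mL) 30 min at room temperature, PI (20 μg/mL). Flow cytometry, ≥10 000 events, G0/G1, S, G2/M fractions; mean ± SEM.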

SiHa [11] = assay: Inhibition of colony formation in human SiHa cells at 2 to 4 uM afer 1 week by crystal violet staining based assay; type: functional, cell-based; method in brief: as §3
SiHa [12] = assay: Induction of apoptosis in human SiHa cells assessed as early apoptotic cells at 4 uM after 48 hrs by Annexin V-FITC/PI double staining based flow cytometric analysis (reference value: 2.4%); type: functional
C-33-A [13] = assay: Cell cycle arrest in human C33A cells assessed as accumulation at G2/M phase at 4 uM after 24 hrs by propidium iodide staining based flow cytometric analysis (reference value: 26.2%); type: functional; method in brief: as §1
C-33-A [14] = assay: Induction of apoptosis in human C33A cells assessed as early apoptotic cells at 4 uM after 24 hrs by Annexin V-FITC/PI double staining based flow cytometric analysis (reference value: 4.3%); type: functional
SiHa [15] = assay: Antiproliferative activity against human SiHa cells assessed as reduction in cell viability after 24 hrs by CellTiter-Glo assay; type: functional, cell-based
Method in brief: (§5)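 ATP-based luminescent viability readout. Cells were grown in DMEM with 10% FBS, 2 mM L-glutamine and penicillin-streptomycin at 37 °C, 5% CO2. 2 × 10^4 cells/well were seeded, then exposed the next day to 0–40 μM for 24, 48 or 72 h. % viability = 100 × treated/control. IC50 was fitted from a sigmoid dose-response curve. Run at least three times in quadruplicate; mean ± SEM.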

HeLa [16] = assay: Induction of apoptosis in human HeLa cells assessed as apoptotic cells at 4 uM after 48 hrs by Annexin V-FITC/PI double staining based flow cytometric analysis (reference value: 19.3%); type: functional
HeLa [17] = assay: Induction of apoptosis in human HeLa cells assessed as early apoptotic cells at 4 uM after 24 hrs by Annexin V-FITC/PI double staining based flow cytometric analysis (reference value: 6.3%); type: functional
SiHa [18] = assay: Cell cycle arrest in human SiHa cells assessed as increase in accumulation at G0/G1 phase at 4 uM incubated for 24 hrs by propidium iodide staining based flow cytometric analysis; type: functional; method in brief: as §4
Ca-Ski [19] = assay: Induction of apoptosis in human CaSki cells assessed as early apoptotic cells at 4 uM after 48 hrs by Annexin V-FITC/PI double staining based flow cytometric analysis (reference value: 4.4%); type: functional
[20] = molecular target: Casein kinase II subunit alpha (Homo sapiens) (UniProt P68400); assay: Inhibition of CK2alpha in human CaSki cells at 2 to 4 uM after 48 hrs by Western blot analysis; type: cell-based; conditions: Ca-Ski; method in brief: as §2
HeLa [21] = assay: Cell cycle arrest in human HeLa cells assessed as accumulation at Sub G1 phase at 4 uM after 24 hrs by propidium iodide staining based flow cytometric analysis (reference value: 2.2%); type: functional; method in brief: as §1
C-33-A [22] = assay: Cell cycle arrest in human C33A cells assessed as accumulation at G0/G1 phase at 4 uM after 24 hrs by propidium iodide staining based flow cytometric analysis (reference value: 58.4%); type: functional; method in brief: as §1
Ca-Ski [23] = assay: Antiproliferative activity against human CaSki cells assessed as reduction in cell viability after 72 hrs by CellTiter-Glo assay; type: functional, cell-based; method in brief: as §5
HeLa [24] = assay: Cell cycle arrest in human HeLa cells assessed as accumulation at G2/M phase at 4 uM after 72 hrs by propidium iodide staining based flow cytometric analysis (reference value: 12.6%); type: functional; method in brief: as §1

Protein E6 (human papillomavirus 18), sequence (P06463 whole entry): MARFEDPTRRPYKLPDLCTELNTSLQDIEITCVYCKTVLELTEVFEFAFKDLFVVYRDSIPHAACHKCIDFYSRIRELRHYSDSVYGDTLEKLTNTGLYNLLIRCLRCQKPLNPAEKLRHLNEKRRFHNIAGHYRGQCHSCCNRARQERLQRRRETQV
Casein kinase II subunit alpha (Homo sapiens), sequence (P68400 whole entry, looked up): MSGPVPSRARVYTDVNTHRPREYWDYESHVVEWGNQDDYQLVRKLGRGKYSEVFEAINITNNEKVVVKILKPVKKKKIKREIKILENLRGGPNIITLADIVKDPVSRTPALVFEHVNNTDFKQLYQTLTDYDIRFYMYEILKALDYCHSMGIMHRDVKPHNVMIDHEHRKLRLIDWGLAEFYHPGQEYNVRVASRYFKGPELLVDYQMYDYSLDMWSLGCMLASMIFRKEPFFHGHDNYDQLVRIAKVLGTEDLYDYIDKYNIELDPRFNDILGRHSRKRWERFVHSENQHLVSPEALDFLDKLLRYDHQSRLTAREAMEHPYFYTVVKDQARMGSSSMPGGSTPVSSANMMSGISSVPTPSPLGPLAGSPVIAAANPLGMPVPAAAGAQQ
Protein E6 (Human papillomavirus 16), sequence (P03126 whole entry): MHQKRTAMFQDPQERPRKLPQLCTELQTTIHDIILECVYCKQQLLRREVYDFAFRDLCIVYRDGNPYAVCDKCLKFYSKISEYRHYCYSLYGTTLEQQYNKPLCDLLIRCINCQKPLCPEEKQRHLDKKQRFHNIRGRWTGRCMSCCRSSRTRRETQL

With `O[C@]12C=C(c3nccc4c3[nH]c3ccccc34)[C@@H]3CCN(CCCC/C=C\CC1)C[C@@]31C[C@@H]3/C=C\CCCCN3[C@H]12` [MANZAMINE A] the Activity (C-33-A [1]) was 44.2%, the inhibition [2] was “Active” and the Activity (HeLa [3]) was 14.1%. The inhibition [4] was “Active”, the inhibition (Ca-Ski [5]) was “Active” and the LD50 [6] was 200 to 300 mg/kg. The Activity (Ca-Ski [7]) was 81.7%, the inhibition [8] was “Active” and the Activity (Keratinocyte) was “Non-Toxic”. The Activity (SiHa [9]) was 4.2%, the “fold change (FC)” value (SiHa [10]) was 1.2 and the inhibition (SiHa [11]) was “Active”. The Activity (SiHa [12]) was 27%, the Activity (C-33-A [13]) was 24.6% and the Activity (C-33-A [14]) was 17.4%. It also gave a pIC50 (SiHa [15]) of 4.70, an Activity (HeLa [16]) of 75.9% and an Activity (HeLa [17]) of 10.5%. The “fold change (FC)” value (SiHa [18]) was 1.2, the Activity (Ca-Ski [19]) was 13.4% and the inhibition [20] was “Active”. The Activity (HeLa [21]) was 2.1%, the Activity (C-33-A [22]) was 58.5% and the pIC50 (Ca-Ski [23]) was 5.03. It also gave an Activity (HeLa [24]) of 16.2%.
